For this data set, the system named is MS2 coat protein. Put plainly: apparent Kd, MS2 coat protein; higher = weaker binding; RNA-MaP array; FMN 200 µM where present. Summed up:
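The apparent Kd comes from binding curves fitted cluster by cluster, filtered, and summarised as a median. Those curves followed SNAP-549-labelled MS2 coat protein from 0.7 or 1.5 nM, doubling to 3 µM, on Illumina sequencing-chip clusters where stalled E. coli RNA polymerase had transcribed the designs, without and then with constant ligand. The buffer was 100 mM Tris-HCl pH 7.5, 80 mM KCl, 4 mM MgCl2, BSA, DTT, yeast tRNA and Tween-20, and green signal was normalised to red-channel RNA signal and control-cluster median Fmax.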

Where [1] appears, read: designed as: OFF switch for flavin mononucleotide, no ligand.
Where [2] appears, read: ligand present: flavin mononucleotide, designed as: OFF switch for flavin mononucleotide.
Setting [3] is: designed as: ON switch for flavin mononucleotide, no ligand.
Setting [4] is: ligand present: flavin mononucleotide, designed as: ON switch for flavin mononucleotide.

As for “CCCGCUGCUGUGAGGAUAUGCCUGUGGGUGCGUGGGUAGAAGGCACAUGAGGAUCACCCAUGUCCUGCGGCUCC”, the “apparent Kd” value was found to be 366 nM under setting [1] and 244 nM under setting [2].
The matching figures for “GUCAGCUCGUGAGGAUAUACAACACUGCUUCGGCAGUGUAUUAAGAUCACAUGAGGAUCACCCAUGUAGAAGGCACGAGCUGUU”: 13.8 nM and 305 nM.
In the same order, the values of “GGUGGUCCUGUUACAUGAGGAUCACCCAUGUGAGGGCCACGUAGAAGGACCCAGAACUCCUUUGGGUAGGAUAUAUGGGCCUUC” are 4.78 nM and 5.97 nM.
In the same order, the values of “CUCCCAUGUGUAGGAUAUAGAAAACCGAAAUGGCUAGAAGGACACAUGAGGAUCACCCAUGUAACCUUAACUUAGUGUACCGGG” are 53.3 nM and 124 nM.
Consider “CACCGUAACAGAGGAUAUGAUACAUGAGGAUCACCCAUGUAAUAAAUGAGAAUUUCGAAUGUACCUCAGAAGGCUGGAACCGGC”, for which the “apparent Kd” value is, setting by setting: under setting [1], 45.7 nM; under setting [2], 96.6 nM.
“GGUGCGUAUGUGAGGAUAUGCUGGUCCUUGGAUCGGCAGAAGGCACAUGAGGAUCACCCAUGUGGUGUCGUACC”: the “apparent Kd” value reads like this: under setting [1], 339 nM; under setting [2], 24.4 nM.
The matching figures for “UGUCCAUAGCAGAAGGACAUGUAUAACCAUGAAAACAUGAGGAUCACCCAUGUAGGAUAUGCUAUGGACUAAGAGCGAAAGCUC”: 8.57 nM and 68.8 nM.
As to “CAGUACUGAGGAUAUACAUGAGGAUCACCCAUGUGUUCCAGCUAGGAAACUAGCAAAUGUAGAAGGCAGUACUG”, the “apparent Kd” value runs as follows: under setting [1], 212 nM; under setting [2], 317 nM.
The matching figures for “CCGCUGUCAGGAUAUCGUGCAUACAACGAAAGUUCUAUGUGCGAGAAGGGACAUGAGGAUCACCCAUGUUUCCG”: 16.6 nM and 25.8 nM.
The matching figures for “AGGUGACAUGAGGAUCACCCAUGUCAGGAUAUAUACACCGCCGGCGUGAAGCCGACGGAUAGAAGGGACAAAAU”: 16.6 nM and 21.6 nM.
The matching figures for “UCAGGCUUCGAGAAGGACAUGAAUCGUAGCAUUGCUACGAUCAUUGAUACAUGAGGAUCACCCAUGUAGGAUAUCGGAGUCUGC”: 5.99 nM and 6.75 nM.
As to “ACCCAGUUUUGCACUACAUGAGGAUCACCCAUGUGAGCGAGCAGAAGGACGAUGGGUGGAAAAUCGUAGGAUAUGCACUGGGUA”, the “apparent Kd” value under setting [3] turned out to be 47.2 nM and the “apparent Kd” value under setting [4] was determined as 12.6 nM.
On to “AGCUCAAAAGUGAGGAUAUCUAGGGUCAAAUGACCGGAGAAGGCACAUGAGGAUCACCCAUGUAACGCCAUGGA”, for which the “apparent Kd” value runs as follows: under setting [1], 12.9 nM; under setting [2], 31.6 nM.
The matching figures for “CCGGGAAUAUUAAAUACCUCAACAUGAGGAUCACCCAUGUUGCAGGAUAUCAAUGAGUUGGAAAAUGAGAAGGGCAGCGGGAGA”: 5.81 nM and 7.34 nM.
The matching figures for “GUUAAUUAGUGAGGAUAUACAGAGAGUGAAGCUGUAGAAGGCACAUUCCUCAAGACAUGAGGAUCACCCAUGUGAUAAUAAGAU”: 37.4 nM and 105 nM.
In the same order, the values of “UGCUACAUGAGGAUCACCCAUGUAAUGUGGGAUUCGUUAGGACAGGAUAUGAUUGUAUAGUUUUUUCAGAAGGGUCAUUACUUU” are 69.2 nM and 135 nM.
As for “ACUGCAUAGUCAGGAUAUGCAAAAGCAGAUGCAAAGCAUCUGAACAACACAUGAGGAUCACCCAUGUAGAAGGGACUGUGCAGU”, the “apparent Kd” value amounted to 23.3 nM under setting [1] and 22.4 nM under setting [2].
In the same order, the values of “AAUGUACUCGGAGGAUAUCCCACAUGAGGAUCACCCAUGUGGGUCACUGAUUCUCGUAUCGUCCGGGAGAAGGCCGAGAACUGA” are 34.6 nM and 111 nM.
The matching figures for “GUACGUGGACAGAAGGCGACAUGAGGAUCACCCAUGUUGGCUCGGGUAUGACCAAUCCGCAUGAUUGAGGAUAUGUCUGCGGGC”: 9.07 nM and 62.4 nM.
The matching figures for “AACAGGUCAGGAUAUACAUGAGGAUCACCCAUGUAACAAGCGGAGGCGACUUCUCAAGGUAGAAGGGAUCUCCG”: 19.8 nM and 18.9 nM.
For the sequence “GGACCAUAUCAGGAUAUGACUAGCUUCGGCUAGUCAGAAGGGAUGACAUGAGGAUCACCCAUGUGAUCAGGUCC”, the “apparent Kd” value reads like this: under setting [1], 42.1 nM; under setting [2], 50.5 nM.
In the same order, the values of “GCUGCAUAGGCAGGAUAUGCAAAAGCAGAUGCAAAGCAUUUGUAAAACACAUGAGGAUCACCCAUGUAGAAGGGCCUGUGCAGU” are 21.8 nM and 21.5 nM.
In the same order, the values of “ACUAUACGAGGAUAUACUGUCGGGCCUCGGACAUAAAUACGACAUGAGGAUCACCCAUGUAGAAGGCGUUUACU” are 31.2 nM and 54 nM.
Consider “AAAGCCAACGAAGGAUAUACAAACAUGAGGAUCACCCAUGUGUCUUUCGUGUAACUGGAAUUCGGGUAGAAGGUCGUUGACAUA”, for which the “apparent Kd” value under setting [1] was 14.9 nM and the “apparent Kd” value under setting [2] was determined as 21.7 nM.
The matching figures for “GGAUCGCGUGUGAGGAUAUGCUCGACCUUGGUCGAGCAGAAGGCACAUGAGGAUCACCCAUGUGACCUCGGUCC”: 87.5 nM and 451 nM.
Take “GCAGCACAUGAGGAUCACCCAUGUCUUCGGAGUCGAGGAUAUGGUCACUGUAAACAGUGGCCAGAAGGCGAGUUGC”: the “apparent Kd” value runs as follows: under setting [3], 31.7 nM; under setting [4], 27.2 nM.
Regarding “CCAGCUCGUGUUAGGAUAUCCAAGCUGCGGCUGGUGGAGAAGGGACAUGAGGAUCACCCAUGUAAUAAAGAAAA”, the “apparent Kd” value under setting [1] is 26.4 nM and the “apparent Kd” value under setting [2] was found to be 31.9 nM.
For “AUUGAUGUUGAGGAUAUGCUUUUAUUUAUUAUAGCAGAAGGCGAUACAUGAGGAUCACCCAUGUUCAUGGCUUU”, the “apparent Kd” value runs as follows: under setting [1], 11.8 nM; under setting [2], 14.9 nM.
In the same order, the values of “GCUAGUAUUGCAGGAUAUUGAGAAUAAUUAUUACAAGAAGGGCAUAACAUGAGGAUCACCCAUGUUUUCCUUAAUGAUACUAGC” are 5.33 nM and 5.59 nM.
Turning to “ACAUCGACAGGAUAUACGUGAGUGGAAAAAGUAUGUCCACUACAUGAGGAUCACCCAUGUAGAAGGGUCGAUGA”, the “apparent Kd” value was determined as 16.2 nM under setting [1] and 15 nM under setting [2].
For “GUGUCUAACUAGAAGGCCGUAUGCAAAGCAUACGGAGGAUAUGGGUUCCGGAAACGGACAUGAGGAUCACCCAUGUGGCACAAA”, the “apparent Kd” value under setting [3] was 94.3 nM and the “apparent Kd” value under setting [4] came out at 13.4 nM.
Consider “UCAGUAGAGUGAGGAUAUACGAAAGGCGAUCCAUACAUGAGGAUCACCCAUGUAGAAGGCACUCUACUGUAAGUCGGAAACGAC”, for which the “apparent Kd” value was found to be 173 nM under setting [1] and 12.3 nM under setting [2].
The matching figures for “GUAGGGUCAGGAUAUACUGGCUGAGGGAUGUAUUGUAGUUGGUAGAAGGGACAUGAGGAUCACCCAUGUAAGUA”: 35.4 nM and 34 nM.
With “GGGCCGUUGCAGAAGGCCGGCGGGCUUGGCGCCGGAGGAUAUGCAUGUGCACAUGAGGAUCACCCAUGUGCCAGCCCGGAGGGA”, the “apparent Kd” value under setting [3] was 6.56 nM and the “apparent Kd” value under setting [4] turned out to be 5.9 nM.
For “GUUCUGCCUCCUGCCGGAACAUGAGGAUCACCCAUGUUGCCUGAGGAUAUCCUAUGGCUCCCACAGGAGAAGGCAGGCAACAUA”, the “apparent Kd” value is 86.2 nM under setting [1] and 371 nM under setting [2].
On to “GGCUCUAGAGGAUAUACAAACUGAUCCUCAGAGCGCCGGCUACAUGAGGAUCACCCAUGUAGAAGGUUGGAGUC”, for which the “apparent Kd” value came out at 15.6 nM under setting [1] and 13.1 nM under setting [2].
As to “AGGAAGUGAGGAUAUGCAGCAGCUAGUGGACGCUAGCGCAUGUAGAAGGCACAUGAGGAUCACCCAUGUUUAAA”, the “apparent Kd” value is, setting by setting: under setting [1], 32.1 nM; under setting [2], 36.2 nM.
The matching figures for “UAUUAGCUAGGAUAUACAUGAGGAUCACCCAUGUCACGGGUCCACUUGUCCUAUGCGUGUAGAAGGAGCGACCC”: 22.4 nM and 25.8 nM.
With “AGGAGUAAAGGGAAUAACAUGAGGAUCACCCAUGUAUGGGAGAGAAGGCAUAUCGGAGGACGAUAUGAGGAUAUUUAAACUCUA”, the “apparent Kd” value is, setting by setting: under setting [3], 62.6 nM; under setting [4], 18.7 nM.
Turning to “UUCAGCUCGACAGGAUAUACAUCACUGCUUCGGCAGUGUAUCUUAAUAACAUGAGGAUCACCCAUGUAGAAGGGUCGAGCUGAA”, the “apparent Kd” value reads like this: under setting [1], 17.9 nM; under setting [2], 31.4 nM.
As for “GCAUUGAUAACAGGAUAUAUGAGUCCUACAUGAGGAUCACCCAUGUAGGUGAUCAGCCGUGAUUAGUAGAAGGGUUAUCAAUGC”, the “apparent Kd” value reads like this: under setting [3], 13 nM; under setting [4], 5.99 nM.
The matching figures for “GCACUUACGUUAGGAUAUGGAUCGGAAAACGAUCCAGAAGGAAUAUGGGAACAUGAGGAUCACCCAUGUUCCUCAGACAAGUGC”: 67.7 nM and 35.1 nM.
In the same order, the values of “CCGUUGAUGGGACAGGAUAUGACUGUCGUCACAUGAGGAUCACCCAUGUCCCGGCAAUGCCACCGUUAGAAGGGUCCCGUCUCGG” are 16 nM and 15.9 nM.
As to “UUUAACAGAGGAUAUGCGAAUAAAUAAAACUUUUUUUUUUAACAUGAGGAUCACCCAUGUAGAAGGCUGAUUUU”, the “apparent Kd” value is, setting by setting: under setting [1], 45.7 nM; under setting [2], 47.7 nM.
The matching figures for “AGGGAUAAAGGAUAUACAUGAGGAUCACCCAUGUUGAGGAAAGUGAGAGGUGGCGAUAGUAGAAGGUUAGGUGG”: 92.6 nM and 70.1 nM.
The matching figures for “UGCACCAACGAGAAGGCACAGAUCCAGCUCUUGACAUGAGGAUCACCCAUGUGAGGAUAUCGUAGGUGCGCAUUGGGACAAUCU”: 11.9 nM and 103 nM.
In the same order, the values of “AUGGACGCAGGAUAUACAUGAGGAUCACCCAUGUGAGGUAGGUAAGUAGGAAGUGAAGGUAGAAGGGCGAGAGA” are 67.2 nM and 95.3 nM.
On to “AUCUCGUCAGGAUAUUGGAUCUGGAUCGAAAGGUCUAGGUCUAAGAAGGGACAUGAGGAUCACCCAUGUCUGGU”, for which the “apparent Kd” value reads like this: under setting [1], 22.9 nM; under setting [2], 69.6 nM.

The apparent Kd is the concentration giving half-maximal binding under the conditions of the assay.
